# Active and inactive are the calls of the source. No cut-off for these calls is given here.
# Columns and labels:
# [1] = Toxicity in dog assessed as GI mucosal erosion at 2 to 6 mg/kg,po QD consecutive for 14 days followed by 2 weeks recovery period; type: organism-based, Canis lupus familiaris; settings: in vivo, 336 h, dose 2-6 mg/kg, time 14 day
# Summary of the method: (§1)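 Oral suspension given once daily for 14 consecutive days (rat 2, 6, 20 mg/kg; dog 2, 4, 6 mg/kg) in dose range-finding and GLP repeat-dose studies, GLP arms with an added 2-week recovery period; histopathology and clinical pathology findings recorded.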
# [2] = Toxicity in dog assessed as GI mucosal atrophy at 2 to 6 mg/kg,po QD consecutive for 14 days followed by 2 weeks recovery period; type: organism-based, Canis lupus familiaris; settings: in vivo, 336 h, dose 2-6 mg/kg, time 14 day; summary of the method: as §1
# [3] = AUC (0 to infinity) in mouse at 10 mg/kg,sc; type: ADME, organism-based; set-up: dose 10 mg/kg, route sc; settings: in vivo
# MV4-11 [4] = experiment: In vivo inhibition of BRD4 in human MV4-11 cells xenografted in BALB/c mouse assessed as reduction in cellular MYC mRNA expression level in plasma at 15 mg/kg,sc BID and measured for 8 to 12 hrs by PCR anlaysis; type: functional, organism-based; settings: time 8-12 hrs
# Summary of the method: (§2)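 Pharmacodynamic study in MV-4-11 AML mouse xenograft. Dosing was 15 mg/kg subcutaneous twice daily. At 4, 8 and 12 h after the second dose, MYC mRNA was measured against vehicle, and compound levels were measured in plasma and tumor. Free plasma concentration was estimated alongside total levels.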
# [5] = Initial plasma concentration in human patient with progression lymphoma at 300 mg,po QD and measured after 24 hrs; type: ADME; settings: read-out: C0
# Summary of the method: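 Trough plasma concentration taken as concentration at 24 h after oral dosing, 300 mg cohort, patients with hematologic malignancies.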
# MV4-11 [6] = experiment: Antitumor activity against human MV4-11 cells xenografted in BALB/c mouse assessed as tumor growth inhibition at 30 mg/kg,po BID for 28 days; type: functional; settings: MV4-11, 672 h, time 28 day, read-out: TGI
# Summary of the method: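 Single-agent efficacy in MV-4-11 AML mouse xenograft. Tumor volume (mm3) and percent body-weight change were tracked over the treatment days.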
# [7] = Unbound AUC in dog at 2.5 mg/kg,po; type: ADME, organism-based, Canis lupus familiaris; settings: in vivo
# [8] = Unbound Cmax in human patient with progression lymphoma at 300 mg,po QD consecutively for 14 days; type: ADME; settings: in vivo, 336 h, time 14 day
# Summary of the method: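 Oral dosing in patients with hematologic malignancies, cycles at escalating doses; 300 mg cohort sampled at day 14. Unbound Cmax = free fraction × Cmax.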
# [9] = Apparent oral clearance in human patient with progression lymphoma at 300 mg,po QD consecutively for 14 days; type: ADME; settings: in vivo, 336 h, time 14 day
# Summary of the method: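 Phase I trial in patients with hematologic malignancies, oral dosing once daily with escalating cohorts; values are from the 300 mg dose on day 14. AUC0-24 was taken as exposure over 24 h. Apparent clearance was calculated as Dose/AUC0-24.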
# [10] = Half life in dog plasma at 0.5 mg/kg,iv; type: ADME, organism-based, Canis lupus familiaris
# [11] = Toxicity in rat assessed as hypocellularity of bone marrow with associated anemia and thrombocytopenia at 2 to 20 mg/kg,po QD consecutive for 14 days followed by 2 weeks recovery period; type: organism-based; settings: in vivo, 336 h, dose 2-20 mg/kg, time 14 day; summary of the method: as §1
# [12] = Volume of distribution at steady state in dog at 0.5 mg/kg,iv; type: ADME, organism-based, Canis lupus familiaris; settings: in vivo, read-out: Vdss
# [13] = molecular target: Histone acetyltransferase KAT2B (Homo sapiens, UniProt Q92831); experiment: Binding affinity to PCAF bromodomain (unknown origin) incubated for 60 mins by TR-FRET assay
# [14] = AUC (0 to infinity) in rat at 5 mg/kg,po; type: ADME, organism-based; set-up: dose 5 mg/kg, route po; settings: in vivo
# [15] = Tmax in human patient with progression lymphoma at 300 mg,po QD consecutively for 14 days; type: ADME; settings: in vivo, time 14 day
# MV4-11 [16] = experiment: In vivo inhibition of BRD4 in human MV4-11 cells xenografted in BALB/c mouse assessed as reduction in cellular MYC mRNA expression level in plasma at 15 mg/kg,sc BID and measured at 4 hrs by PCR anlaysis; type: functional, organism-based; summary of the method: as §2
# [17] = Tmax in mouse at 30 mg/kg,po; type: ADME, organism-based; settings: in vivo
# MV4-11 [18] = experiment: Antitumor activity against human MV4-11 cells xenografted in BALB/c mouse assessed as complete tumor growth inhibition at 10 mg/kg,sc BID in presence of doxorubicin at 2 mg/kg,iv BIW for 28 days; type: functional, organism-based; settings: time 28.0 day
# [19] = Toxicity in rat assessed as GI mucosal ulceration at 2 to 20 mg/kg,po QD consecutive for 14 days followed by 2 weeks recovery period; type: organism-based; settings: in vivo, 336 h, dose 2-20 mg/kg, time 14 day; summary of the method: as §1
# [20] = Unbound AUC in rat at 5 mg/kg,po; type: ADME, organism-based; settings: in vivo
# [21] = Half life in rat plasma at 1 mg/kg,iv; type: ADME, organism-based
# [22] = Tmax in dog at 2.5 mg/kg,po; type: ADME, organism-based, Canis lupus familiaris; settings: in vivo
# [23] = molecular target: Bromodomain-containing protein 8 (Homo sapiens, UniProt Q9H0E9); experiment: Displacement of biotinylated JQ1 from BRD8 bromodomain (unknown origin) incubated for 20 mins by AlphaLISA assay
# [24] = Cmax in rat at 5 mg/kg,po; type: ADME, organism-based; set-up: dose 5 mg/kg, route po; settings: in vivo
# [25] = Initial unbound plasma concentration in human patient with progression lymphoma at 300 mg,po QD and measured after 24 hrs; type: ADME; settings: in vivo
# [26] = Toxicity in dog assessed as lymphoid depletion at 2 to 6 mg/kg,po QD consecutive for 14 days followed by 2 weeks recovery period; type: organism-based, Canis lupus familiaris; settings: in vivo, 336 h, dose 2-6 mg/kg, time 14 day; summary of the method: as §1
# [27] = Cmax in mouse at 10 mg/kg,sc; type: ADME, organism-based; set-up: dose 10 mg/kg, route sc; settings: in vivo
# Sequence of Histone acetyltransferase KAT2B (Q92831 whole entry): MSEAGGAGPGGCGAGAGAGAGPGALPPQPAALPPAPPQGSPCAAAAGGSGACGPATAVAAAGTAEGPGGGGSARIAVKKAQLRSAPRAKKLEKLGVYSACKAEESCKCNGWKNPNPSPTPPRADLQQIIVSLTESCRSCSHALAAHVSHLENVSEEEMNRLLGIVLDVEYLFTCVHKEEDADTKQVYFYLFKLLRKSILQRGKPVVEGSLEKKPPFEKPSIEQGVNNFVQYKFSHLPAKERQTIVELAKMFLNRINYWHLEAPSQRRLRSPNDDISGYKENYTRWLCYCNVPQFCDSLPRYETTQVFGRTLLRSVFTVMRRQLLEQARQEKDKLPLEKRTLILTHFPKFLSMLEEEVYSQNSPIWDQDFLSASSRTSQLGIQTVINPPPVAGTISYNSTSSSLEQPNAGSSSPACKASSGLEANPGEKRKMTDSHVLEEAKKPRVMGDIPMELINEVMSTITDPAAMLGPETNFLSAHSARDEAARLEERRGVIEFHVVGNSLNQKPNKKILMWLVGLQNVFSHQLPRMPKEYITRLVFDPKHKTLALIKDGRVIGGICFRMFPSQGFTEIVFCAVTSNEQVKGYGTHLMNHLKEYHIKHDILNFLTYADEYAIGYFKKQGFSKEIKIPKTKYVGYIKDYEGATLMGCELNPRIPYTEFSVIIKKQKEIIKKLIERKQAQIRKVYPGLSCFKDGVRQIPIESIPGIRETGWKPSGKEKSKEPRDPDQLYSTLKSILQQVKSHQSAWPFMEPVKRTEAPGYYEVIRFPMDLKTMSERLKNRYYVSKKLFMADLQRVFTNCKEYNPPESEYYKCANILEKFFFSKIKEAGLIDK
# Sequence of Bromodomain-containing protein 8 (Q9H0E9 whole entry): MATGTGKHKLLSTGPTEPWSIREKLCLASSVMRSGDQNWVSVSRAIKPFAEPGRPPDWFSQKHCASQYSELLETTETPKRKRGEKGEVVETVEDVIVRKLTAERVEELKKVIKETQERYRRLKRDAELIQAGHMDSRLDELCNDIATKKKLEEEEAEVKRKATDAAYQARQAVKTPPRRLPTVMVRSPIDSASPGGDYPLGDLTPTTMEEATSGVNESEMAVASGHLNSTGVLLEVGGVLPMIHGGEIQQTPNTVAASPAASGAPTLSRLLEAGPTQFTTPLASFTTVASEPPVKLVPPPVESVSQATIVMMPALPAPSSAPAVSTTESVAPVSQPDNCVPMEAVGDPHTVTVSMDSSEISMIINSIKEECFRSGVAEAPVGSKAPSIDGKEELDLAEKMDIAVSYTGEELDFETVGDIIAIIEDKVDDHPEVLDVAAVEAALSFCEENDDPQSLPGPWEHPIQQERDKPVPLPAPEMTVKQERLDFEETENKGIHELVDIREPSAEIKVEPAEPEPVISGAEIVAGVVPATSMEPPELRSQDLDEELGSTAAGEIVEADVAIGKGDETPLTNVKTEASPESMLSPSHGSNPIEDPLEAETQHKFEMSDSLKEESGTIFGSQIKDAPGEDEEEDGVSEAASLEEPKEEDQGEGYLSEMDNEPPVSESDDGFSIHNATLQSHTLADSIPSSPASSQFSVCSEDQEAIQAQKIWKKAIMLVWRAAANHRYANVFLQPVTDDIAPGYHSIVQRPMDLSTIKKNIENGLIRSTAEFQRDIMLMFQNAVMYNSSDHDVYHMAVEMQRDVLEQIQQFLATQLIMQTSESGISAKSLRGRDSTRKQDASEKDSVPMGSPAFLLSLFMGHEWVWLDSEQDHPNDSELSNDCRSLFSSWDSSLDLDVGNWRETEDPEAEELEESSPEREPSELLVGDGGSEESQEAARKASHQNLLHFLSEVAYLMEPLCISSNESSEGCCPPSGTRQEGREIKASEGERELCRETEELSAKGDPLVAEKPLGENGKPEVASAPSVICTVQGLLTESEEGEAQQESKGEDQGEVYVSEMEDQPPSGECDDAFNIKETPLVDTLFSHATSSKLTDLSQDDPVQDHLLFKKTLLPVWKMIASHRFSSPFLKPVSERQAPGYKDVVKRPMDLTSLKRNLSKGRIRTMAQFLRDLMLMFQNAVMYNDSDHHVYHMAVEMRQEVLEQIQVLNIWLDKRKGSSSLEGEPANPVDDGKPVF
compound,measurement,setting,value
Cc1noc2c1-c1ccccc1C(c1ccc(Cl)cc1)=N[C@H]2CC(N)=O [PELABRESIB],Activity,[1],Toxic
same,Activity,[2],Toxic
same,AUC(0-inf),[3],49 µM·h
same,inhibition,MV4-11 [4],inactive
same,concentration at 24 h,[5],220 nM
same,inhibition in vivo at 30 mg/kg,MV4-11 [6],80%
same,fAUC,[7],1.1 µM·h
same,fCmax,[8],0.3 µM
same,CL/F,[9],21 L/h
same,half-life,[10],9 h
same,Activity,[11],Toxic
same,Vd,[12],1.2 L/kg
same,IC50,[13],> 20 µM
same,AUC(0-inf),[14],9.1 µM·h
same,Tmax,[15],1.8 h
same,inhibition,MV4-11 [16],Active
same,Tmax,[17],0.42 h
same,Activity,MV4-11 [18],Active
same,Activity,[19],Toxic
same,fAUC,[20],0.64 µM·h
same,half-life,[21],0.93 h
same,Tmax,[22],1.3 h
same,IC50,[23],> 15 µM
same,Cmax,[24],1800 nM
same,C0(unbound),[25],11 nM
same,Activity,[26],Toxic
same,Cmax,[27],8400 nM
